{"data": "Experimental data of several laboratories", "FGFR3": "Fibroblast growth factor receptor 3 (FGFR3, Homo sapiens, UniProt P22607)", "FGFR3 G697C": "Fibroblast growth factor receptor 3 (FGFR3, Homo sapiens, UniProt P22607, G697C)", "note": "Each line is one published result; the experiments were not run side by side."}
{"Compound": "N#Cc1ccc(NC(=O)Nc2ccccc2)cc1", "target": "FGFR3", "assay": "cell-free assay, competition with immobilised ligand", "conditions": "25 µM", "endpoint": "remaining binding", "result": "100%"}
{"Compound": "C[C@H]1CC[C@H](n2c3cnccc3c3cnc(Nc4ccc5c(n4)CCN(C(=O)CO)C5)nc32)CC1", "target": "FGFR3", "assay": "cell-free assay, competition with immobilised ligand", "conditions": "1 µM", "endpoint": "remaining binding", "result": "100%"}
{"Compound": "CCCCC(=O)Nc1ccc(-c2ccc3ncn(CCC)c(=O)c3c2)cn1", "target": "FGFR3", "assay": "binding, competition with immobilised ligand", "conditions": "0.5 µM", "endpoint": "remaining binding", "result": "96%"}
{"Compound": "C#Cc1cnc(Nc2ccnc(CO)c2)nc1Nc1ccccc1S(C)(=O)=NC#N (stereo not drawn)", "target": "FGFR3", "assay": "cell-free assay", "conditions": "1 µM", "endpoint": "remaining signal", "result": "28%"}
{"Compound": "C1=C/COCc2cc(ccc2OCCN2CCCC2)Nc2nccc(n2)-c2cccc(c2)COC/1", "target": "FGFR3 G697C", "assay": "binding", "conditions": "0.1 µM", "endpoint": "remaining binding", "result": "100%"}
{"Compound": "C=CC(=O)N1CCC([C@@H]2CCNc3c(C(N)=O)c(-c4ccc(Oc5ccccc5)cc4)nn32)CC1", "target": "FGFR3 G697C", "assay": "cell-free assay", "conditions": "1 µM", "endpoint": "inhibition", "result": "14%"}
{"Compound": "Cc1ccc(NC(=O)c2ccnc(C(F)(F)F)c2)cc1-c1cc(OCCO)nc(N2CCOCC2)c1", "target": "FGFR3", "assay": "binding, competition with immobilised ligand", "conditions": "1 µM", "endpoint": "remaining binding", "result": "90%"}
{"Compound": "CO[C@@H]1[C@H](N(C)C(=O)c2ccccc2)C[C@H]2O[C@]1(C)n1c3ccccc3c3c4c(c5c6ccccc6n2c5c31)C(=O)NC4", "target": "FGFR3", "assay": "enzyme activity, inhibitor", "conditions": "1 µM", "endpoint": "inhibition", "result": "3%"}
{"Compound": "COc1ccc2oc(-c3ccc4nc(N)oc4c3)c/c(=N\\c3ccccc3NC(=O)CCN)c2c1", "target": "FGFR3", "assay": "binding", "conditions": "1 µM", "endpoint": "remaining binding", "result": "107%"}
